In ChEMBL document CHEMBL3739274, “Highly functionalized tetrahydropyridines are cytotoxic and selective inhibitors of human puromycin sensitive aminopeptidase” (Eur J Med Chem, 2015):

Legend:
[1] = Inhibition of Escherichia coli aminopeptidase-N using Leu-pNA as substrate after 30 mins
Summary of the method: (§1)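 Enzyme was preincubated with compound in triplicate for 30 min at 37 °C in 10 mM Tris pH 7.5, 100 mM NaCl. Leu-pNA was then added and the immediate absorbance rise followed at 405 nm. IC₅₀ was computed from the concentration series.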

Aminopeptidase N = target: T1, Aminopeptidase N (Sus scrofa, UniProt P15145); test: Inhibition of porcine aminopeptidase-N using Leu-pNA as substrate after 30 mins
T1 sequence (P15145 whole entry): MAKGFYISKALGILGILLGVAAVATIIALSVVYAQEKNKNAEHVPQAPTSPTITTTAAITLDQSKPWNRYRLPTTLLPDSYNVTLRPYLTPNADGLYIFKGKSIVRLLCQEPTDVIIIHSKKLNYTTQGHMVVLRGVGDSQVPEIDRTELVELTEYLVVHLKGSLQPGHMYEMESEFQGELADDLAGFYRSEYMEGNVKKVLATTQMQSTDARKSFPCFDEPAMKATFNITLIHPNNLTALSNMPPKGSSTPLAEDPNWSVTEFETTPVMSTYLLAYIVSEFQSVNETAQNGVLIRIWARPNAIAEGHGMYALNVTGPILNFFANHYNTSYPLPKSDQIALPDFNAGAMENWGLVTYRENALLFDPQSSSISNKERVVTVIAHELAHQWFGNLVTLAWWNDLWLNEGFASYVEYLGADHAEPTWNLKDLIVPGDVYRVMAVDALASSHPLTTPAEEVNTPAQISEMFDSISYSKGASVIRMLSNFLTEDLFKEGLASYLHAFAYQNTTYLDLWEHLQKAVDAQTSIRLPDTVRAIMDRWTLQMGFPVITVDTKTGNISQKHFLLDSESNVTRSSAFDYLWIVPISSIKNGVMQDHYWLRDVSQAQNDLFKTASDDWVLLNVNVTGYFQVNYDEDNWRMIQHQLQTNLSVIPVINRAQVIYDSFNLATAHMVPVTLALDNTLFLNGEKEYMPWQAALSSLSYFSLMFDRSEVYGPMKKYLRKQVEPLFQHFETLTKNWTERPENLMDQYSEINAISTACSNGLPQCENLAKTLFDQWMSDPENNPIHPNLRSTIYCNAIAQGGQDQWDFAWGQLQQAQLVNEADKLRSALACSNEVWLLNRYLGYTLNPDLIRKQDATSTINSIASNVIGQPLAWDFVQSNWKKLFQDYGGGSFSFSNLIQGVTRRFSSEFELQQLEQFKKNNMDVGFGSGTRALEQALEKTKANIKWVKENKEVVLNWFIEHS
Summary of the method: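 Commercial porcine enzyme was preincubated with compound in triplicate for 30 min at 37 °C. Substrate was then added and the immediate absorbance rise at 405 nm recorded. IC₅₀ was computed from the concentration series.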

[2] = Inhibition of Plasmodium falciparum aminopeptidase-N using Leu-pNA as substrate after 30 mins; summary of the method: as §1
A549 = test: Cytotoxicity against human A549 cells after 48 hrs by MTT assay; type: functional; conditions: A549, 48 h
Summary of the method: (§2)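 Cell lines were grown in modified Eagle's medium with 10% FBS. Cells were seeded at 10,000 per well and left 24 h to attach in humid 5% CO₂. Viability was measured by MTT, with formazan dissolved in DMSO and absorbance read at 562 nm. Results are % cytotoxicity/viability, triplicates.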

HepG2 = test: Cytotoxicity against human HepG2 cells after 48 hrs by MTT assay; type: functional; conditions: HepG2, 48 h; summary of the method: as §2
HeLa = test: Cytotoxicity against human HeLa cells after 48 hrs by MTT assay; type: functional; summary of the method: as §2
[3] = target: Puromycin-sensitive aminopeptidase (Homo sapiens, UniProt P55786); test: Inhibition of recombinant human puromycin sensitive aminopeptidase using Leu-pNA as substrate after 30 mins
Puromycin-sensitive aminopeptidase, sequence (P55786 whole entry): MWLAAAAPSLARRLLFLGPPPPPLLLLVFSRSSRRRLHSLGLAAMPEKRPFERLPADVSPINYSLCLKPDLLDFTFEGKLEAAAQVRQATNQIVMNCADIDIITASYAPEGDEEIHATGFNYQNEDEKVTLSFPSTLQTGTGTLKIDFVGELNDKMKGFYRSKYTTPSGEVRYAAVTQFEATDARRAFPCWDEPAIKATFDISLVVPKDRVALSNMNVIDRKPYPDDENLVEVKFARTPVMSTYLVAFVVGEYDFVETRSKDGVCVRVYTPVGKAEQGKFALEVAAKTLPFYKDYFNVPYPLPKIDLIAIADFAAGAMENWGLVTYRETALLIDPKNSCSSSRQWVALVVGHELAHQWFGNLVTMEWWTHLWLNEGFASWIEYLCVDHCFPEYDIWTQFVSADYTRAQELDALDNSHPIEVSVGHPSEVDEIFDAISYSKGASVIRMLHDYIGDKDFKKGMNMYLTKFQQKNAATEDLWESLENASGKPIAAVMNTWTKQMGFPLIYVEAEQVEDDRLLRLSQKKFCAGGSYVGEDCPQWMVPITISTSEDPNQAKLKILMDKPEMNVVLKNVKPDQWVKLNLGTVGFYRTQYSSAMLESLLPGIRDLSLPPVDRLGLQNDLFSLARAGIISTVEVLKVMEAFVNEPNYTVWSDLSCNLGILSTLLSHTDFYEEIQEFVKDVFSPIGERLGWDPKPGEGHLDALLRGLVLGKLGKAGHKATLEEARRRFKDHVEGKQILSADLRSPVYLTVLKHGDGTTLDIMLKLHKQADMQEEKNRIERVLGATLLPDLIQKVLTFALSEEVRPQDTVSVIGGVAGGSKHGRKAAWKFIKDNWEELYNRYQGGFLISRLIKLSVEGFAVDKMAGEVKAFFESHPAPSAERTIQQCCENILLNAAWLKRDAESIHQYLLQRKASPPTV

IC50 [1] [µM]	IC50 (Aminopeptidase N) [µM]	IC50 [2] [µM]	IC50 [3] [µM]	SMILES	GI50 (A549) [µM]	GI50 (HepG2) [µM]	GI50 (HeLa) [µM]
> 100	> 100	> 100	–	OC1=CC(c2ccccn2)N(c2ccccc2)C(c2ccccn2)C1 (stereo not given)	–	–	–
–	–	–	–	CCOC(=O)C1=C(Nc2ccccc2)CC(c2ccc(Br)cc2)N(c2ccccc2)C1c1ccc([N+](=O)[O-])cc1 (stereo not given)	> 100	> 100	10.6
> 100	> 100	> 100	–	COC(=O)C1=C(Nc2ccccc2)CC(c2ccc([N+](=O)[O-])cc2)N(c2ccccc2)C1c1ccc([N+](=O)[O-])cc1 (stereo not given)	–	–	–
> 100	> 100	> 100	–	CCOC(=O)C1=C(Nc2ccccc2)CC(c2cc(OC)c(OC)c(OC)c2)N(c2ccccc2)C1c1cccnc1 (stereo not given)	–	–	–
> 100	> 100	> 100	–	CCOC(=O)C1C(=O)CC(c2cccnc2)N(c2ccccc2)C1c1cccnc1 (stereo not given)	> 100	11.2	9.32
> 100	> 100	> 100	–	CCOC(=O)C1C(=O)CC(c2ccccn2)N(c2ccccc2)C1c1ccccn1 (stereo not given)	–	–	–
–	–	–	–	CCOC(=O)C1=C(Nc2ccc(C)cc2)CC(c2ccc(F)cc2)N(c2ccc(C)cc2)C1c1ccc(F)cc1 (stereo not given)	> 100	14.9	> 100
> 100	> 100	> 100	–	CCOC(=O)C1=C(Nc2ccccc2)CC(c2ccc(Br)cc2)N(c2ccccc2)C1c1cccs1 (stereo not given)	–	–	–
> 100	> 100	> 100	–	CCOC(=O)C1=C(Nc2ccccc2)CC(c2ccc(Cl)cc2)N(c2ccccc2)C1c1cccnc1 (stereo not given)	> 100	11.9	9.95
> 100	> 100	> 100	–	CCOC(=O)C1=C(Nc2ccc(C)cc2)CC(c2ccccc2)N(c2ccc(C)cc2)C1c1ccccn1 (stereo not given)	> 100	> 100	90.7
> 100	> 100	> 100	–	CCOC(=O)C1=C(Nc2ccccc2)CC(c2ccccn2)N(c2ccccc2)C1c1ccccn1 (stereo not given)	–	–	–
> 100	> 100	> 100	–	CCOC(=O)C1=C(Nc2ccccc2)CC(c2ccc(C#N)cc2)N(c2ccccc2)C1c1cccnc1 (stereo not given)	> 100	13.7	> 100
> 100	> 100	> 100	–	CCOC(=O)C1=C(Nc2ccccc2)CC(c2ccc(C#N)cc2)N(c2ccccc2)C1c1ccccn1 (stereo not given)	–	–	–
> 100	> 100	> 100	–	OC1=CC(c2cccnc2)N(c2ccccc2)C(c2cccnc2)C1 (stereo not given)	–	–	–
–	–	–	–	CCOC(=O)C1=C(Nc2ccccc2)CC(c2ccc(F)cc2)N(c2ccccc2)C1c1ccc([N+](=O)[O-])cc1 (stereo not given)	> 100	> 100	88.2
> 100	> 100	> 100	–	CCOC(=O)C1=C(Nc2ccccc2)CC(c2cccnc2)N(c2ccccc2)C1c1cccnc1 (stereo not given)	> 100	81.5	87.9
–	–	–	–	COc1cccc2c1C(=O)c1c(O)c3c(c(O)c1C2=O)C[C@@](O)(C(=O)CO)C[C@@H]3O[C@H]1C[C@H](N)[C@H](O)[C@H](C)O1 [DOXORUBICIN]	8.14	4.45	7.51
> 100	> 100	> 100	2.45	COc1ccc(C[C@H](N)C(=O)N[C@H]2[C@@H](O)[C@H](n3cnc4c(N(C)C)ncnc43)O[C@@H]2CO)cc1 [PUROMYCIN]	–	–	–
